Screening results from PubChem.
RGS4 inh: RGS4 inhibitors, primary screen, cell-based, HEK293 M3R inducible RGS4, calcium flux; 310,000 compounds, 0.45% hits; Regulator of G-protein signaling 4 (Homo sapiens), P49798; B-score at 10 µM; Fluo-4 calcium flux; stronger effect = higher value; triggered by carbachol at its EC20; AID 463165, 2010;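 active = B-score, a plate-corrected calcium signal, over three deviations above library mean, with baseline fluorescence within five deviations of library mean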;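 note: RGS4 expression induced by doxycycline in cells with stable M3 receptor; B-score is computed from the integrated fluorescence ratio over baseline after carbachol; higher B-score means a larger calcium signal and so more RGS4 inhibition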
Target sequence (P49798 whole entry, looked up): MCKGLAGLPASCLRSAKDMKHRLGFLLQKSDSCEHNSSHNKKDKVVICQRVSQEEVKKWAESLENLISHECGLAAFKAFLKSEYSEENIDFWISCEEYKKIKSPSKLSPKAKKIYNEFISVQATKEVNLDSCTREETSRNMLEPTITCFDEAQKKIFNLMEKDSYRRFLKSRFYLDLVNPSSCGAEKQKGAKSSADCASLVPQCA
MrgX1 antag: antagonists of human MrgX1 receptor, primary screen, HEK293 cells, Fluo-4 calcium flux; 310,000 compounds, 1.3% hits; B-score at 10 µM; BAM8-22 antagonism; stronger effect = lower value;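 active = calcium-response B-score plate-corrected more than 3 library SD below zero, starting fluorescence within 5 deviations, no agonist response on first addition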;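 note: peak minus trough fluorescence over baseline after final BAM8-22 challenge near maximal dose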
Target sequence (Q96LB2 whole entry, looked up): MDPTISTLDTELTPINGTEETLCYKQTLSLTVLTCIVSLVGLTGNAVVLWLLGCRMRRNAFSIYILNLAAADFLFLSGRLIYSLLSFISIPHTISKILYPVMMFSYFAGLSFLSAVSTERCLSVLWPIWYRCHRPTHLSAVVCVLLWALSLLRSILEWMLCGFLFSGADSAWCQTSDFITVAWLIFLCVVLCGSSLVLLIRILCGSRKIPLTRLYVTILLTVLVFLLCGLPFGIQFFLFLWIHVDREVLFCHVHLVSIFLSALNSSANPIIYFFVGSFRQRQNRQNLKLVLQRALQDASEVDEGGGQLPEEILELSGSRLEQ
MrgX1 ag: agonists of human MrgX1 receptor, primary screen, HEK293 cells, Fluo-4 calcium flux; B-score at 10 µM; AID 588627, 2011; 310,000 compounds, 0.44% hits; Fluo-4 calcium fluorescence, agonist mode; stronger effect = higher value;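 active = calcium response B-score plate-corrected fluorescence ratio at least 3 library SD, with starting fluorescence B-score inside 5 SD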
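Assay system: MrgX1-expressing HEK293 cells / Amount: fifteen thousand cells per well / Doses: test compound in the initial addition of three / Timing: cells plated overnight, dye loaded 0.5 h 37 °C, 0.5 h room temperature / Technique: kinetic calcium dye fluorescence, Fluo-4 NW / Control set: positive and negative controls per plate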
MrgX1 allo act: positive allosteric modulators of MrgX1, primary screen, HEK293 cells, Fluo-4 calcium flux; 310,000 compounds, 0.63% hits; FDSS; stronger effect = higher value; B-score at 10 µM;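 active = plate-corrected calcium response at least 3 library SD above typical, normal starting fluorescence, not activating the receptor alone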;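 note: compound read alongside a low EC10 to EC30 dose of BAM8-22 agonist; peak minus trough fluorescence over baseline measured at the second addition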
KCC2 mod: KCC2 cotransporter modulators, thallium flux, primary screen, cell-based, HEK293 KCC2, FluoZin-2 fluorescence, MLSMR | 190,000 compounds, 2.2% hits | KCC2 cells, thallium flux FluoZin-2 fluorescence | Solute carrier family 12 member 5 (Homo sapiens), Q9H2X9 | B-score of Tl+ flux slope (higher = more flux/activation; lower = inhibition) at 10 µM;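 active = thallium flux slope and its plate-corrected score both differing from the plate sample mean at a set confidence after two filtering rounds, in either direction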;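 note: slope of fluorescence scaled to starting intensity during 10 to 20 s after thallium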
RGS4 act: RGS4 potentiators or activators, primary screen, cell-based, HEK293 M3R inducible RGS4, calcium flux; 310,000 compounds, 0.92% hits; carbachol calcium flux Fluo4; stronger effect = lower value; B-score at 10 µM;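 active = B-score of the integrated calcium signal more than 4 SD below the library mean, with starting fluorescence not abnormally high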;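 note: negative B-score means reduced calcium response which marks RGS4 activation or potentiation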
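Test system: HEK293 cells with stable M3R and inducible RGS4; also added: carbachol at ECmax as muscarinic agonist stimulus; schedule: dye loading 30 min 37 °C, buffer rest 30 min RT; technique: kinetic calcium fluorescence imaging with Fluo4-AM dye, 2 µM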
KCC2 sec1: KCC2 modulators in sodium-free buffer, confirmation, cell-based, HEK293 KCC2, thallium flux, secondary assay. shares compounds with KCC2 mod. FluoZin2 fluorescence; stronger effect = higher value. normalised thallium flux (F/F0 slope) at 10 µM. 3,700 compounds, 15% hits;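 active = thallium flux slope above the same plate's solvent-only control mean plus 3 SD; inconclusive = the two replicate wells disagree; inactive = no significant difference from solvent-only control wells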
KCC2 bumet counter: thallium flux persisting under bumetanide in KCC2 cells, confirmation, counter-screen for KCC2 modulator project, cell-based, HEK293 KCC2, FluoZin2, secondary assay 3 | HEK293-KCC2 + bumetanide/ouabain; stronger effect = higher value | normalized thallium flux at 10 µM | shares compounds with KCC2 mod | 3,700 compounds, 49% hits;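 active = thallium entry rate above the same plate's blocked-transporter control wells by more than 3 SD; inconclusive = the two repeat wells disagree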;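 note: raw slope of fluorescence over initial fluorescence between 10 and 20 s after thallium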
KCC2 sec2: KCC2 modulators without ouabain present, confirmation, cell-based, HEK293 KCC2, thallium flux, FluoZin2, secondary assay 2. shares compounds with KCC2 mod. normalized thallium flux at 10 µM. thallium flux FluoZin2 fluorescence; actives lie on both sides; F/F0 rise rate, 10–20 s post-thallium. 3,700 compounds, 23% hits;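 active = thallium flux slope more than 3 SD above or below the plate's solvent-only control mean, mostly below; inconclusive = the two repeat wells disagreed; inactive = no significant shift from solvent-only controls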;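 note: raw slope with 0.1% DMSO as baseline and bumetanide as block control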
HEK293 Tl flux: thallium flux modulation in parental HEK cells, confirmation, counter-screen for KCC2 modulator project, cell-based, counterscreen 1; AID 1716, 2009; thallium flux rate (normalised fluorescence) at 10 µM; HEK293 parental cells, thallium flux FluoZin2, ouabain; baseline-ratio fluorescence slope, 10–20 s after thallium; shares compounds with KCC2 mod; 3,700 compounds, 46% hits;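 active = thallium flux rate significantly above the same plate's solvent-only control wells, beyond their mean plus 3 SD; inconclusive = the two replicate wells gave conflicting results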
KCC2 retest ouab: KCC2 inhibitors and activators, ouabain retest, confirmation, HEK-KCC2 cells. AID 1717, 2009. raw Tl+ flux slope (below DMSO = inhibition, above = activation) at 10 µM. 3,700 compounds, 48% hits. HEK293-KCC2, thallium flux FluoZin2 fluorescence; bidirectional: low = inhibitor, high = activator. shares compounds with KCC2 mod;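 active = thallium flux slope beyond 3 SD from same-plate DMSO control mean in most replicates, usually higher, sometimes lower; inconclusive = repeat tests gave conflicting results; inactive = no significant difference from controls in most replicates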;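 note: slope of initial-normalized fluorescence between seconds 10 and 20 after thallium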
HEK293 Tl flux2: native HEK Tl+ uptake effects, second counter-screen – HEK cells, counterscreen 2, counter-screen for KCC2 modulator project, confirmation; AID 1718, 2009; shares compounds with KCC2 mod; 3,700 compounds, 33% hits; HEK293 parental, thallium flux FluoZin-2 fluorescence slope; thallium flux slope at 10 µM;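 active = thallium flux slope above the same plate's solvent-control mean plus 3 SD in both duplicate wells; inconclusive = duplicate wells that disagreed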;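 note: run without ouabain in cells lacking the KCC2 cotransporter; slope of fluorescence scaled to its starting value between 10 and 20 s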
* = called active by the depositor; i = inactive; ? = inconclusive; . = not tested or not shown. Most compounds without a hit are left out; they make up all but 4.7% or so of the library.

SMILES	RGS4 inh	MrgX1 antag	MrgX1 ag	MrgX1 allo act	KCC2 mod	RGS4 act	KCC2 sec1	KCC2 bumet counter	KCC2 sec2	HEK293 Tl flux	KCC2 retest ouab	HEK293 Tl flux2
CCCOc1ccc(C(=O)NCCO)cc1	i	i	i	i	5.9*	i	0.0095	0.0057	0.033	0.0078	0.023	0.0099
S=C1NC2(CCCC2)N=C1c1ccccc1	i	i	i	i	2.3	i	.	.	.	.	.	.
CCOc1ccc(-c2ccc(SCC(=O)Nc3nnc(CC)s3)nn2)cc1	i	i	i	i	4*	i	0.0058	0.0078*	0.034	0.01*	?	0.013*
COc1cccc(-n2c(N)cc(=O)nc2SCC(=O)N2CCN(c3ccccc3)CC2)c1	i	i	i	i	.	i	.	.	.	.	.	.
CC(C)C[C@H](NC(=O)N1CCn2c1nc1ccccc12)C(=O)NC1CCCCC1	i	i	i	i	.	i	.	.	.	.	.	.
Cc1ccc(/C=C/S(=O)(=O)NCC(=O)OCC(=O)NCc2ccccc2)cc1	i	i	i	i	.	i	.	.	.	.	.	.
COc1ccc(C(=O)NC2CCCCC2)cc1S(=O)(=O)N1CCCC1	i	i	i	i	7.5*	i	0.0098	?	0.036	0.0074	0.023	0.011
O=C(Nc1cc2c3c(c1)CC(=O)N3CCC2)c1ccco1	i	i	i	i	.	i	.	.	.	.	.	.
Cc1ccc(N(CC(=O)NC2CCCC2)C(=O)CNC(=O)c2cccs2)cc1F	i	i	i	i	.	i	.	.	.	.	.	.
O=C(NCCCO)c1ccc2[nH]c3c(c2c1)CCCC3	i	i	i	i	-0.15	i	.	.	.	.	.	.
COC(=O)c1cc(C(=O)OC)cc(N2C(=O)CC(Sc3nc(C)cc(C)n3)C2=O)c1 (configuration not stated)	i	i	i	i	-0.4	i	.	.	.	.	.	.
CCC(C)NCCCCOc1ccc(Br)cc1 (configuration not stated)	i	i	i	i	0.098	i	.	.	.	.	.	.
Cc1ccc(NC(=S)NNC(=O)c2ccc(N3CCOCC3)c([N+](=O)[O-])c2)cc1Cl	i	i	i	i	-2.8	i	.	.	.	.	.	.
O=C(CSc1nnc(Cc2ccccc2)o1)c1ccccc1	i	i	i	i	-4.4*	i	0.0051	?	0.024*	0.0073	?	0.011
O=C(NNC(=O)c1cccs1)c1cccc(F)c1	i	i	i	i	.	i	.	.	.	.	.	.
Cc1ccc(/C=N\Nc2nc3ccc(Cl)cc3[nH]2)o1	i	i	i	i	4.8*	i	0.0071	0.0043	0.031	?	0.019	0.012
O=C(NC(=S)NNC(=O)c1cccs1)c1ccco1	i	i	28*	i	3.6*	i	0.018*	0.029*	0.038	0.019*	0.036*	0.013*
Cc1ccc(-n2[nH]c3c4c(ccc3c2=O)C(=O)c2ccccc2C4=O)cc1	i	i	i	i	0.17	i	.	.	.	.	.	.
Cc1ccc2c(c1)nnn2C1CCN(S(=O)(=O)c2cccc(S(=O)(=O)N(C)C)c2)CC1	i	i	i	i	.	i	0.0069	0.0057	?	0.0064	?	0.0095
Cn1c(SCC(=O)N2CCCc3ccccc32)nnc1-c1c[nH]c2ccccc12	i	i	i	i	0.43	i	.	.	.	.	.	.
O=C(COc1ccc(Cl)cc1Cl)NCc1ccco1	i	i	i	i	.	i	.	.	.	.	.	.
CCCCNC(=S)N/N=C/c1ccc(C)s1	i	i	i	i	4*	i	?	0.027*	0.031	0.012*	0.021*	0.014*
Cc1ccc(/C=c2\s/c(=C(/C#N)C(=O)N3CCCC3)n(Cc3ccco3)c2=O)s1	i	i	i	i	8.2*	i	0.018	0.0048	0.025*	0.007	0.014	0.0099
Cc1ccc(-n2cccc2/C=C2\C(=N)N3N=C(C(C)C)SC3=NC2=O)cc1	i	i	i	i	7.1*	i	0.0068	0.037*	?	0.03*	0.031*	0.017*
Cc1cc(C(=O)NNC(=O)c2ccc(Cl)cc2)no1	i	i	i	i	5.9*	i	0.011	0.016*	0.037	0.013*	0.027	0.012*
COc1ccc(Cl)cc1NC(=O)CN(C)C(=O)CN1C(=O)NC2(CCCC2)C1=O	i	i	i	i	.	i	.	.	.	.	.	.
